Measurements from ChEMBL document CHEMBL1146234, “Synthesis and biological evaluation of N-pyrazolyl-N'-alkyl/benzyl/phenylureas: a new class of potent inhibitors of interleukin 8-induced neutrophil chemotaxis” (J Med Chem, 2007).
The source made the active and inactive calls. The calls are words filed in the database; no cut-off is given here.

Tests used:
Homo sapiens [1] = organism: Homo sapiens; experiment: Inhibition of pyk2 50Kda region in human neutrophils assessed as reduction of IL8 stimulated tyrosin phosphorylation at 0.05 uM after 30 mins
How it was run: (§1)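 Neutrophils (2.5 × 10⁷ cells/mL) were treated with 10⁻³ M diisopropylfluorophosphate for 30 min at room temperature. They were then incubated 30 min ± compound and stimulated with 10⁻⁷ M IL8 for 0.5 min. Samples were boiled in SDS buffer and run on 7.5-20% SDS-PAGE, then blotted to nitrocellulose. Blots were probed overnight at 4 °C with anti-phosphotyrosine mAb 4G10 and detected by ECL. Ponceau S staining confirmed equal loading.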

[2] = molecular target: Proto-oncogene tyrosine-protein kinase Src (Homo sapiens) (UniProt P12931); experiment: Binding affinity to SRC
Chain of Proto-oncogene tyrosine-protein kinase Src (Homo sapiens) (P12931 2-536 limits assumed): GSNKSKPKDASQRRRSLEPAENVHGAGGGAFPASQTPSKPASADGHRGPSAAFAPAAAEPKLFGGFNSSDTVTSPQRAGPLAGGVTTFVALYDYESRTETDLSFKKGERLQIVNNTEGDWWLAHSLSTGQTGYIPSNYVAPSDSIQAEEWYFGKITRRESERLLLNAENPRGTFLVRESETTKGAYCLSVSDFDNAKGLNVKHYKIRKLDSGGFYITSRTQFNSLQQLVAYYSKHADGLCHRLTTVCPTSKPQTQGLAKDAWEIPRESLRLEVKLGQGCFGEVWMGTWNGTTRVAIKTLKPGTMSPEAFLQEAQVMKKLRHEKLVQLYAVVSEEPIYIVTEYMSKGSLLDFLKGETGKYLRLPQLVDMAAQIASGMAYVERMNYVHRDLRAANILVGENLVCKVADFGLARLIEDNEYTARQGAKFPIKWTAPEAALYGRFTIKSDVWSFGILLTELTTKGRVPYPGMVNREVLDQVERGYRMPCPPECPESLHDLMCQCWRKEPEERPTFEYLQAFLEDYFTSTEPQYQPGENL

Homo sapiens [3] = organism: Homo sapiens; experiment: Inhibition of pyk2 60-70Kda region in human neutrophils assessed as reduction of IL8 stimulated tyrosin phosphorylation at 0.05 uM after 30 mins; how it was run: as §1
[4] = molecular target: T1, C-X-C chemokine receptor type 1 (Homo sapiens) (UniProt P25024); experiment: Binding affinity to CXCR1
T1 sequence (whole entry): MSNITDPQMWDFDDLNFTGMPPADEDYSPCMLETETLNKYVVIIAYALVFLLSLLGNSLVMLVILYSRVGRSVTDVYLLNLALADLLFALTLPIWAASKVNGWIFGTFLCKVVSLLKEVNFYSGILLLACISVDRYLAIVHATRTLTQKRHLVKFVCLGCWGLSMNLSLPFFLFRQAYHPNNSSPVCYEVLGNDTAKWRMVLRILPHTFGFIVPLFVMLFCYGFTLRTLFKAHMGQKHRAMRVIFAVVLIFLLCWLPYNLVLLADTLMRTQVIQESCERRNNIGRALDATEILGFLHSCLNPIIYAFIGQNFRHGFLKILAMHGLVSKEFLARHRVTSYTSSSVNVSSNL

[5] = molecular target: RAC-alpha serine/threonine-protein kinase (Homo sapiens) (UniProt P31749); experiment: Inhibition of IL8-induced Akt phosphorylation in human neutrophils at 0.05 uM
Chain of RAC-alpha serine/threonine-protein kinase (Homo sapiens) (P31749 whole entry): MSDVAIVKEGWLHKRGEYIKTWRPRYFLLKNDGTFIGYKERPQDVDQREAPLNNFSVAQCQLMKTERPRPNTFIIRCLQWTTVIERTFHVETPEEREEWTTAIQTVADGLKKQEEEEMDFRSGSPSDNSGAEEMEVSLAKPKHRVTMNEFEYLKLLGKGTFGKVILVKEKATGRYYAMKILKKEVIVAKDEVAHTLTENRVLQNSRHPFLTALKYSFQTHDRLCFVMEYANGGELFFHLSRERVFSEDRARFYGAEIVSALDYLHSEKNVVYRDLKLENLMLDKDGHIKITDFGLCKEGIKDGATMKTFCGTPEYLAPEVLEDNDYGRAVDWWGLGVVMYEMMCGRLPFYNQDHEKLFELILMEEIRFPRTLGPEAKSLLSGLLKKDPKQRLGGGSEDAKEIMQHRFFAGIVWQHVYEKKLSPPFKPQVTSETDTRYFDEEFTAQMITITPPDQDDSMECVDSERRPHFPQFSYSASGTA
How it was run: (§2)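 Purified human neutrophils (1 × 10⁷ cells/mL) were pretreated 30 min with compound, then exposed to 10 nM IL8 or none for 5 min at 37 °C. Cells were lysed in NP40 buffer, and protein was quantified by BCA. Then […] protein per lane was run on 12% SDS-PAGE, blotted to nitrocellulose, and probed overnight at 4 °C with anti-phospho-Akt mAb. Detection was by ECL.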

[6] = molecular target: T2, Tyrosine-protein kinase ZAP-70 (Homo sapiens) (UniProt P43403); experiment: Binding affinity to Zap70
T2 sequence (whole entry): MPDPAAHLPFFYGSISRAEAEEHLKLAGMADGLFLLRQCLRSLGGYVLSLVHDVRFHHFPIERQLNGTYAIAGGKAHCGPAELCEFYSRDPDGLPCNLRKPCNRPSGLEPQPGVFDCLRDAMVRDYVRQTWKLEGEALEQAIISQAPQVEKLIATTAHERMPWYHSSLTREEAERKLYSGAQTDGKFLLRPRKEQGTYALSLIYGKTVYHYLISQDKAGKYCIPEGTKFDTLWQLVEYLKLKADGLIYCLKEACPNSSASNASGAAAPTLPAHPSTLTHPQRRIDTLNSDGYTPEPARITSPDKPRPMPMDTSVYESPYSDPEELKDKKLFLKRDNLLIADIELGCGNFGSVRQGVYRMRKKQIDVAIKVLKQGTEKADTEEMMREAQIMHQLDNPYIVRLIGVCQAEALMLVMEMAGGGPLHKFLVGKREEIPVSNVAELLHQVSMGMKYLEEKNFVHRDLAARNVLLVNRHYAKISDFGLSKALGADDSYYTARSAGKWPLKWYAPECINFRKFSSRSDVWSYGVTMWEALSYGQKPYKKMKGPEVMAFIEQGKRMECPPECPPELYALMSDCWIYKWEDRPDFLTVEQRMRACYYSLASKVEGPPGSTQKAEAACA

Homo sapiens [7] = organism: Homo sapiens; experiment: Inhibition of pyk2 50Kda region in human neutrophils assessed as reduction of IL8 stimulated tyrosin phosphorylation at 0.01 uM after 30 mins; how it was run: as §1
Homo sapiens [8] = organism: Homo sapiens; experiment: Inhibition of pyk2 60-70Kda region in human neutrophils assessed as reduction of IL8 stimulated tyrosin phosphorylation at 0.01 uM after 30 mins; how it was run: as §1
[9] = molecular target: RAC-alpha serine/threonine-protein kinase (Homo sapiens) (UniProt P31749); experiment: Inhibition of IL8-induced Akt phosphorylation in human neutrophils at 0.01 uM; how it was run: as §2
Homo sapiens [10] = organism: Homo sapiens; experiment: Inhibition of pyk2 60-70Kda region in human neutrophils assessed as reduction of IL8 stimulated tyrosin phosphorylation at 0.06 uM after 30 mins; how it was run: as §1
[11] = molecular target: RAC-alpha serine/threonine-protein kinase (Homo sapiens) (UniProt P31749); experiment: Inhibition of IL8-induced Akt phosphorylation in human neutrophils at 0.06 uM; how it was run: as §2
Homo sapiens [12] = organism: Homo sapiens; experiment: Inhibition of pyk2 50Kda region in human neutrophils assessed as reduction of IL8 stimulated tyrosin phosphorylation at 0.06 uM after 30 mins; how it was run: as §1

inhibition (Homo sapiens [1])	Activity [2]	inhibition (Homo sapiens [3])	Activity [4]	Activity [5]	Activity [6]	inhibition (Homo sapiens [7])	inhibition (Homo sapiens [8])	Activity [9]	inhibition (Homo sapiens [10])	Activity [11]	inhibition (Homo sapiens [12])	SMILES
71%	inactive	81%	inactive	inactive	inactive	–	–	–	–	–	–	CCOC(=O)c1cnn(CC(O)c2ccccc2)c1NC(=O)Nc1ccccc1 (stereo not drawn)
–	inactive	–	inactive	–	inactive	70%	63%	inactive	–	–	–	CCOC(=O)c1cnn(CC(O)c2ccccc2)c1NC(=O)NCc1ccccc1 (stereo not drawn)
–	inactive	–	inactive	–	inactive	–	–	–	53%	inactive	20%	CCOC(=O)c1cnn(CC(O)c2ccccc2)c1NC(=O)NC(C)C (stereo not drawn)
